One assay has as its system PBMC. Kind of assay: In vitro inhibition of tumor necrosis factor alpha production in LPS-challenged human peripheral blood mononuclear cells. The format is functional, cell-based.
Conditions: not given
The method in brief: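 Human PBMC at 5 × 10⁵ cells/mL in RPMI1640 with 5% heat-inactivated FCS and antibiotics, pretreated with compound in DMSO for 60 min at 37 °C. Then stimulated with Salmonella minnesota R595 LPS (final 100 ng/mL) and cultured overnight. Supernatant TNF-α measured by human TNF-α ELISA; IC50 derived.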
In the case of `Cc1c(Cc2ccccc2)c(=O)oc2c(C)c(OC(=O)N(C)C)ccc12`, the concentration for half-maximal inhibition (IC50) (usually the concentration needed to halve the response being measured) is 10.3 µM.
On the same count and under the same terms, the value for `Cc1c(Cc2ccccc2)c(=O)oc2cc(OC(=O)N(C)C)c(I)cc12` was 0.06 µM; that for `CN(C)C(=O)Oc1ccc2c(CC(O)c3ccc(C#N)cc3)c(Cc3ccccc3)c(=O)oc2c1` (stereo not drawn) was 28.3 µM.
Same read-out and setting: the figure for `Cc1c(Cc2cccnc2)c(=O)oc2cc(OC(=O)N(C)C)ccc12` is 2.7 µM; for `Cc1c(-c2ccc(N)cc2)c(=O)oc2cc(OC(=O)N(C)C)ccc12` it is 5.2 µM; for `CN(C)C(=O)Oc1ccc2c(-c3ccc(F)cc3)c(Cc3ccccc3)c(=O)oc2c1` it is 41.7 µM.
Still for that read-out and setting: the figure for `Cc1c(Cc2ccccc2)c(=O)oc2cc(OC(=O)N(C)C)c(C#N)cc12` is 0.85 µM; for `CN(C)C(=O)Oc1ccc2cc(Cc3ccccc3)c(=O)oc2c1` it is over 50 µM.
Compound `CCc1c(Cc2ccccc2)c(=O)oc2cc(OC(=O)N(C)C)ccc12` gave an IC50 of 1.7 µM.
The same measure, in the same setting: the value for `C=CCCC(O)Cc1c(Cc2ccccc2)c(=O)oc2cc(OC(=O)N(C)C)ccc12` (stereo not drawn) was 48.4 µM.
The same measure, in the same setting: the value for `Cc1c(Cc2ccccc2)c(=O)oc2cc(OC(=O)N(C)C)c(C(=O)O)cc12` was over 50 µM; that for `CCOC(=O)CC(=O)Nc1cccc(Cc2c(C)c3cc(Cl)c(OC(=O)N(C)C)cc3oc2=O)c1` was 0.05 µM.
`CN(C)C(=O)Oc1ccc2c(CCO)c(Cc3ccccc3)c(=O)oc2c1` registered an IC50 of 2.1 µM.
The compound `CN(C)C(=O)Oc1ccc2c(CCc3ccccc3)c(Cc3ccccc3)c(=O)oc2c1` gave a half-maximal inhibitory concentration (IC50) of over 50 µM.
Same read-out and setting: the value for `COC(=O)c1ccc(-c2c(C)c3ccc(OC(=O)N(C)C)cc3oc2=O)cc1` was at least 50 µM.
Compound `CN(C)C(=O)Oc1ccc2c(C(F)(F)F)c(Cc3ccc(F)cc3)c(=O)oc2c1` displayed an IC50 of over 50 µM.
The same measure, in the same setting: the figure for `COc1cc2c(C)c(Cc3ccccc3)c(=O)oc2cc1OC(=O)N(C)C` is 0.58 µM.
The same measure, in the same setting: the value for `Cc1c(CCc2ccccc2)c(=O)oc2cc(OC(=O)N(C)C)ccc12` was over 50 µM; that for `CN(C)C(=O)Oc1ccc2c(CC(O)c3nccs3)c(Cc3ccccc3)c(=O)oc2c1` (stereo not drawn) was 16.5 µM; that for `Cc1c(Cc2ccccc2)c(=O)oc2cc(OC(=O)N(C)C)c([N+](=O)[O-])cc12` was 0.12 µM.
The compound `CCCCCc1c(C)c2ccc(OC(=O)N(C)C)cc2oc1=O` returned a half-inhibitory concentration (IC50) of 22.8 µM. This IC50 lies about 190-fold higher than the previous one.
Still for that read-out and setting: the value for `COc1cc(OC(=O)N(C)C)cc2oc(=O)c(Cc3ccccc3)c(C)c12` was over 50 µM; that for `Cc1c(Cc2ccccc2)c(=O)oc2cc(OC(=O)N(C)C)c(C=O)cc12` was 9.8 µM; that for `Cc1c(CN2CCOCC2)c(=O)oc2cc(OC(=O)N(C)C)ccc12` was over 50 µM.
Same read-out and setting: the figure for `Cc1cc(=O)oc2cc(OC(=O)N(C)C)ccc12` is over 50 µM.
On to `Cc1c(CN2CCCCC2)c(=O)oc2cc(OC(=O)N(C)C)ccc12`, for which the IC50 is over 50 µM.
Same read-out and setting: the value for `CCc1cc2c(C)c(Cc3ccccc3)c(=O)oc2cc1OC(=O)N(C)C` was 4.6 µM; that for `CN(C)C(=O)Oc1ccc2c(C(=O)O)c(Cc3ccccc3)c(=O)oc2c1` was over 50 µM.
Still for that read-out and setting: the figure for `Cc1c(CC2CCCCC2)c(=O)oc2cc(OC(=O)N(C)C)ccc12` is 7.2 µM; for `Cc1c(Cc2ccccn2)c(=O)oc2cc(OC(=O)N(C)C)ccc12` it is 6.5 µM.
Same read-out and setting: the value for `CN(C)C(=O)Oc1ccc2c(CC(O)C3CCCCC3)c(Cc3ccccc3)c(=O)oc2c1` (stereo not drawn) was over 50 µM; that for `Cc1c(-c2cccc(C(F)(F)F)c2)c(=O)oc2cc(OC(=O)N(C)C)ccc12` was over 50 µM; that for `CN(C)C(=O)Oc1ccc2c(-c3ccncc3)c(Cc3ccccc3)c(=O)oc2c1` was 4.9 µM.
The compound `Cc1c(Cc2ccc(F)cc2)c(=O)oc2cc(OC(=O)N(C)C)ccc12` displayed an IC50 of 0.32 µM.
The same measure, in the same setting: the value for `CN(C)C(=O)Oc1ccc2c(-c3ccccc3F)c(Cc3ccccc3)c(=O)oc2c1` was 4.9 µM; that for `CN(C)C(=O)Oc1ccc2c(-c3ccccc3)c(Cc3ccc(F)cc3)c(=O)oc2c1` was 1.7 µM; that for `Cc1c(-c2ccc(C(F)(F)F)cc2)c(=O)oc2cc(OC(=O)N(C)C)ccc12` was over 50 µM.
Same read-out and setting: the figure for `Cc1c(C)c2ccc(OC(=O)N(C)C)cc2oc1=O` is at least 50 µM; for `COc1ccccc1-c1c(C)c2ccc(OC(=O)N(C)C)cc2oc1=O` it is 7.5 µM.
The same measure, in the same setting: the value for `COC(=O)c1cccc(-c2c(C)c3ccc(OC(=O)N(C)C)cc3oc2=O)c1` was 1.7 µM; that for `Cc1c(Cc2ccccc2)c(=O)oc2cc(OC(=O)N(C)C)c(C(C)C)cc12` was 40.1 µM; that for `Cc1cc2c(C)c(Cc3ccccc3)c(=O)oc2cc1OC(=O)N(C)C` was 0.4 µM.
On to `CCCCCCc1c(C)c2ccc(OC(=O)N(C)C)cc2oc1=O`, for which the IC50 came to 25.4 µM.
The same measure, in the same setting: the value for `CCCCc1c(C)c2ccc(OC(=O)N(C)C)cc2oc1=O` was 24.7 µM.
`Cc1c(-c2ccccc2)c(=O)oc2cc(OC(=O)N(C)C)ccc12`: the IC50 was over 50 µM.
Same read-out and setting: the value for `Cc1c(Cc2ccccc2)c(=O)oc2cc(OC(=O)N(C)C)c(Cl)cc12` was 0.09 µM; that for `CCCc1c(Cc2ccccc2)c(=O)oc2cc(OC(=O)N(C)C)ccc12` was 0.78 µM.
Take `CN(C)C(=O)Oc1ccc2c(-c3ccccn3)c(Cc3ccccc3)c(=O)oc2c1`: the half-inhibitory concentration (IC50) amounted to 18.7 µM.
For `COc1cccc(-c2c(C)c3ccc(OC(=O)N(C)C)cc3oc2=O)c1`, the IC50 was found to be 3.2 µM.
On the same count and under the same terms, the figure for `Cc1c(Cc2ccccc2)c(=O)oc2cc(OC(=O)N(C)C)cc(F)c12` is 0.44 µM; for `CC(=O)Nc1cccc(Cc2c(C)c3cc(Cl)c(OC(=O)N(C)C)cc3oc2=O)c1` it is 0.31 µM.
Regarding `Cc1c(-c2cccc(N)c2)c(=O)oc2cc(OC(=O)N(C)C)ccc12`, the IC50 stood at 2.7 µM.
Same read-out and setting: the figure for `Cc1c(Cc2ccncc2)c(=O)oc2cc(OC(=O)N(C)C)c(Cl)cc12` is 0.13 µM.
In the case of `CN(C)C(=O)Oc1ccc2c(-c3ccc(C(F)(F)F)cc3)c(Cc3ccccc3)c(=O)oc2c1`, the IC50 was over 50 µM.
Compound `CN(C)C(=O)Oc1ccc2c(-c3cccc(C(F)(F)F)c3)c(Cc3ccccc3)c(=O)oc2c1` had a 50% inhibitory concentration (IC50) of over 50 µM.
The same measure, in the same setting: the figure for `Cc1c(Cc2ccccc2)c(=O)oc2cc(OC(=O)N(C)C)ccc12` is 1.8 µM.
Still for that read-out and setting: the figure for `Cc1c(Cc2cccnc2)c(=O)oc2cc(OC(=O)N(C)C)c(Cl)cc12` is 0.45 µM; for `Cc1c(-c2ccccc2N)c(=O)oc2cc(OC(=O)N(C)C)ccc12` it is 2.1 µM; for `Cc1c(Cc2ccncc2)c(=O)oc2cc(OC(=O)N(C)C)ccc12` it is 1.3 µM.
`Cc1c(Cc2ccccc2)c(=O)oc2cc(OC(=O)N(C)C)c(Br)cc12` yielded an IC50 of 0.06 µM.
As for `Cc1c(-c2ccccc2C(F)(F)F)c(=O)oc2cc(OC(=O)N(C)C)ccc12`, the IC50 is at least 50 µM.
On the same count and under the same terms, the value for `COc1ccc(-c2c(C)c3ccc(OC(=O)N(C)C)cc3oc2=O)cc1` was 5.6 µM; that for `CCCc1c(Cc2ccc(F)cc2)c(=O)oc2cc(OC(=O)N(C)C)ccc12` was 1.2 µM.

Another assay concerns Rattus norvegicus. The assay is described as follows: Tested in vivo for inhibition of serum tumor necrosis factor alpha production in rats at 100 mg/kg subcutaneous dose. The format is functional. Conditions: sc. The method in brief:
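LPS (E. coli B055/B5, 0.1 mg/kg) challenge given […] sc compound, usually in 20% EtOH/80% PEG400; pyridine-containing compounds given in saline as in situ HCl salts. Serum TNF-α measured by ELISA 90 min later. Percent inhibition at 100 mg/kg calculated against an untreated control.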
For `Cc1c(Cc2cccnc2)c(=O)oc2cc(OC(=O)N(C)C)ccc12`, the inhibition in vivo – broadly, how much of the control response was suppressed – at 100 mg/kg came to 86%.
The compound `Cc1c(Cc2ccc(F)cc2)c(=O)oc2cc(OC(=O)N(C)C)ccc12` gave an inhibition in vivo at 100 mg/kg of 42%.
Still for that read-out and setting: the value for `Cc1c(Cc2ccccc2)c(=O)oc2cc(OC(=O)N(C)C)c(Cl)cc12` was 57%.
As for `Cc1c(Cc2cccnc2)c(=O)oc2cc(OC(=O)N(C)C)c(Cl)cc12`, 100 mg/kg produced 86% inhibition in vivo.

Another assay concerns Rattus norvegicus. The assay is described as follows: Tested in vivo for inhibition of serum tumor necrosis factor alpha production in rats at 100 ug/kg subcutaneous dose. The class given is functional. To be noted: sc. In short, it runs like this:
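LPS (E. coli B055/B5, 0.1 mg/kg) challenge given […] subcutaneous test compound, usually in 20% EtOH/80% PEG400; pyridine-containing compounds were given in saline as HCl salts formed in situ. Serum TNF-α was measured by ELISA 90 min later. Percent inhibition was calculated against an untreated control.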
On to `C[C@@H]1C[C@H]2[C@@H]3CCC4=CC(=O)C=C[C@]4(C)[C@@]3(F)[C@@H](O)C[C@]2(C)[C@@]1(O)C(=O)CO` [DEXAMETHASONE], for which testing at 0.1 mg/kg gave an inhibition in vivo of 99%.

For the origin of these results see ChEMBL document CHEMBL1146721, “Discovery and structure-activity relationship of coumarin derivatives as TNF-alpha inhibitors” (Bioorg Med Chem Lett, 2004).
